# Laboratory results taken from ChEMBL document CHEMBL1145564, “Discovery of N-[(3R,5R)-1-azabicyclo[3.2.1]oct-3-yl]furo[2,3-c]pyridine-5-carboxamide as an agonist of the alpha7 nicotinic acetylcholine receptor: in vitro and in vivo activity” (Bioorg Med Chem Lett, 2008).
# Key:
# [1] = biological target: Neuronal acetylcholine receptor subunit alpha-7 (Homo sapiens, UniProt P36544); experiment: Agonist activity at alpha7-5HT3 chimera expressed in human SH-EP1 cells by FLIPR assay; format: functional, cell-based
# [2] = biological target: Neuronal acetylcholine receptor subunit alpha-7 (Rattus norvegicus, UniProt Q05941); experiment: Displacement of [3H]MLA from alpha-7 nACh receptor in rat brain; format: tissue-based
# Procedure, shortened: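 Rat brain homogenate binding with [3H]MLA; individual Ki values, mean ± SEM reported when more than 3 measurements.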
# [3] = Metabolic stability in rat liver microsomes assessed as hepatic extraction ratio after 30 mins; format: ADME, Microsome
# Procedure, shortened: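 Rat liver microsome incubation; stability reported as fraction of compound remaining after 30 min relative to t0 concentration.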
# [4] = biological target: Muscarinic acetylcholine receptor M3 (Homo sapiens) (UniProt P20309); experiment: Displacement of [3H]DAMP from human muscarinic M3 receptor expressed in CHO cells at 10 uM; format: cell-based
# Procedure, shortened: (§1)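 Human muscarinic receptors in transfected CHO cells; radioligands [3H]pirenzepine (M1), [3H]AF-DX 384 (M2), [3H]DAMP (M3); percent block at 10 µM.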
# [5] = biological target: T1, 5-hydroxytryptamine receptor 3A (Rattus norvegicus, UniProt P35563); experiment: Binding affinity to rat 5HT3 receptor
# T1 sequence (P35563 whole entry): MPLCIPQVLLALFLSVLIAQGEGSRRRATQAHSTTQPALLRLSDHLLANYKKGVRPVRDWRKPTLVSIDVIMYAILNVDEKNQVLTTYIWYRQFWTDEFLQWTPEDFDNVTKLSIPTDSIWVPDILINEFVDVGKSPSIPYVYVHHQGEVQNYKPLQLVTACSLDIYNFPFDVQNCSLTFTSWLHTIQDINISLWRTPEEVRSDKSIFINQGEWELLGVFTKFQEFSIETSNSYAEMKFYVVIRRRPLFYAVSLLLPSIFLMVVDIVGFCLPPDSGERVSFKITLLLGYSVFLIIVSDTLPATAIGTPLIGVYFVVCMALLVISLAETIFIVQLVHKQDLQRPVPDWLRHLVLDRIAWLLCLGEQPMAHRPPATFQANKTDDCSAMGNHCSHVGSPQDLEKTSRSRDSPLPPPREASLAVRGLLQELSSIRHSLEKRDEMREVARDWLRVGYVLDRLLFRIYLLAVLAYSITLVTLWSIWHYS
# [6] = biological target: T2, Muscarinic acetylcholine receptor M1 (Homo sapiens) (UniProt P11229); experiment: Displacement of [3H]pirenzepine from human muscarinic M1 receptor expressed in CHO cells at 10 uM; format: cell-based; procedure, shortened: as §1
# T2 sequence (whole entry): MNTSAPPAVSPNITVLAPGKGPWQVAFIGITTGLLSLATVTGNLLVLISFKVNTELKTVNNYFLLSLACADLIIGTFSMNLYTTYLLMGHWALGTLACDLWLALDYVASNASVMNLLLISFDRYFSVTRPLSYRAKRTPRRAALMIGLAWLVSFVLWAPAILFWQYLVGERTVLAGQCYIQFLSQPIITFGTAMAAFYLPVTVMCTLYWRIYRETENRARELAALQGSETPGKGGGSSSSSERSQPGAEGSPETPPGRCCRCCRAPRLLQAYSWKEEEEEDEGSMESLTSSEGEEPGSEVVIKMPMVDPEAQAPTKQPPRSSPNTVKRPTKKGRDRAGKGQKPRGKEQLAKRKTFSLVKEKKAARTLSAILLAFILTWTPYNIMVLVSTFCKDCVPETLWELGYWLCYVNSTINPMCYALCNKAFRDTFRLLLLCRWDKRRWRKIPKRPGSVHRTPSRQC
# [7] = biological target: Neuronal acetylcholine receptor; alpha4/beta2 (Rattus norvegicus) (UniProt P09483+P12390); experiment: Displacement of [3H][…] from alpha-4-beta-2 nACh receptor in rat brain at 1 uM; format: tissue-based
# Procedure, shortened: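 Rat brain homogenate binding using [3H][…]; percent block at 1 µM.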
# [8] = Metabolic stability in human liver microsomes assessed as half life; format: ADME, Microsome
# [9] = Ratio of drug level in brain to plasma in mouse at 10 mg/kg after 60 min; format: ADME, organism-based; set-up: dose 10 mg/kg
# Procedure, shortened: (§2)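 Mouse brain uptake: brain and plasma concentrations after a 10 mg/kg dose, ratio taken at 5 and 60 min.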
# [10] = Cmax in dog ECG model; format: ADME, organism-based, Canis lupus familiaris; conditions: in vivo
# Procedure, shortened: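 Acute dog ECG cardiovascular safety study; no-observable-adverse-effect dose set, with Cmax measured at that dose.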
# Rattus norvegicus [11] = experiment: Reversal of amphetamine-induced auditory gating deficit in iv dosed rat auditory sensory gating model; conditions: read-out: MED
# Rattus norvegicus [12] = experiment: Volume of distribution at steady state in Sprague-Dawley rat at 5 mg/kg, po; format: ADME, organism-based; set-up: dose 5 mg/kg, route oral; conditions: in vivo
# Procedure, shortened: (§3)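 Sprague-Dawley rats given a single 5.0 mg/kg oral dose; pharmacokinetic parameters derived from plasma.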
# [13] = Apparent permeability from apical to basolateral side in dog MDCK cells; format: ADME, cell-based, Canis lupus familiaris
# Procedure, shortened: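 MDCK monolayer permeability measured apical to basolateral, expressed as Papp (x10^-6 cm/s).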
# Plasma = experiment: Fraction unbound in human plasma at 0.100 ug/mL; format: ADME, cell-free
# Procedure, shortened: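 Human plasma protein binding as fraction unbound, measured at drug concentration 0.100 µg/mL.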
# [14] = biological target: T3, Muscarinic acetylcholine receptor M2 (Homo sapiens) (UniProt P08172); experiment: Displacement of [3H]AF-DX384 from human muscarinic M2 receptor expressed in CHO cells at 10 uM; format: cell-based; procedure, shortened: as §1
# T3 sequence (whole entry): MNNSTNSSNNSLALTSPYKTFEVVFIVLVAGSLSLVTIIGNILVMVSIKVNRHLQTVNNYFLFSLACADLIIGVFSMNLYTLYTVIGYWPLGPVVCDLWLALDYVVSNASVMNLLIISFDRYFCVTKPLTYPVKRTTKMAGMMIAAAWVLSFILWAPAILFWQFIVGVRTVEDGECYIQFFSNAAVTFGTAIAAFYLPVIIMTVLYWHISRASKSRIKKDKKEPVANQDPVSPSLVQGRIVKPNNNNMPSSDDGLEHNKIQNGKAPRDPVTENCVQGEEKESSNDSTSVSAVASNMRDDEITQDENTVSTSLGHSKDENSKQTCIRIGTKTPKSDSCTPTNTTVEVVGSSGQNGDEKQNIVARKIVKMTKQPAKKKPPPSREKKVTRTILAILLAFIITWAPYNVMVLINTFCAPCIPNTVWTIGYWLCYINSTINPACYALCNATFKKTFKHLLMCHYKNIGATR
# [15] = Clearance in Sprague-Dawley rat at 5 mg/kg, po; format: ADME, organism-based; set-up: dose 5 mg/kg, route oral; conditions: in vivo; procedure, shortened: as §3
# [16] = Ratio of drug level in brain to plasma in mouse at 10 mg/kg after 5 mins; format: ADME, organism-based; set-up: dose 10 mg/kg; procedure, shortened: as §2
# [17] = Half life in Sprague-Dawley rat at 5 mg/kg, po; format: ADME, organism-based; set-up: dose 5 mg/kg, route oral; conditions: in vivo; procedure, shortened: as §3
# Neuronal acetylcholine receptor subunit alpha-7 (Rattus norvegicus, UniProt Q05941), sequence (Q05941 whole entry): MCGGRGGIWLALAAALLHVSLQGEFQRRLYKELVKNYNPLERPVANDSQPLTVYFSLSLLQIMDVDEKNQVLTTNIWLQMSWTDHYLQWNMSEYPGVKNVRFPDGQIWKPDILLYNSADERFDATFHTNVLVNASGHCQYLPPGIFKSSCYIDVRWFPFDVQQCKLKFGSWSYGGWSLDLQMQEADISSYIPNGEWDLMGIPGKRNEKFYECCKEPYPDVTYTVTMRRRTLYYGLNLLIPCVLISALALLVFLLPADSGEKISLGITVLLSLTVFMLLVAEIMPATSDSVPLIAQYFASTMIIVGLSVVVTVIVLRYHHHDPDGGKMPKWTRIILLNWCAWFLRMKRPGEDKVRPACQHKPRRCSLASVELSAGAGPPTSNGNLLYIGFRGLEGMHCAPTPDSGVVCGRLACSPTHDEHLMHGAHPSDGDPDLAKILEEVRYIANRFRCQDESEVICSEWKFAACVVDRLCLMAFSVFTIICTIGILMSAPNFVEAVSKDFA
# Neuronal acetylcholine receptor subunit alpha-7 (Homo sapiens, UniProt P36544), sequence (P36544 23-502 limits assumed): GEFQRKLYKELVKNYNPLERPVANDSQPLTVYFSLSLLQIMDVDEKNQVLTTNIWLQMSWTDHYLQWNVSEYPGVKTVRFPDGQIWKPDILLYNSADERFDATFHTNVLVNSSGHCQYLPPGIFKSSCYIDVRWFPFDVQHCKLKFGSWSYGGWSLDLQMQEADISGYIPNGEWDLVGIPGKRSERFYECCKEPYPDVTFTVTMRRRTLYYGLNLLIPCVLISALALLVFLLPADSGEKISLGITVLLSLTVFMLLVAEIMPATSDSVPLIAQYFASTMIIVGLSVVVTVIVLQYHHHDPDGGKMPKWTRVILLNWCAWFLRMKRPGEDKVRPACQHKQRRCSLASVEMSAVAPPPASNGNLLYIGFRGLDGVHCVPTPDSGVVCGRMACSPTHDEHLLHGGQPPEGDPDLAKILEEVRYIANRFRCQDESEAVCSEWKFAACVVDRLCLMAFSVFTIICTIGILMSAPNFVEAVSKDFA
# Muscarinic acetylcholine receptor M3 (Homo sapiens), sequence (P20309 whole entry, looked up): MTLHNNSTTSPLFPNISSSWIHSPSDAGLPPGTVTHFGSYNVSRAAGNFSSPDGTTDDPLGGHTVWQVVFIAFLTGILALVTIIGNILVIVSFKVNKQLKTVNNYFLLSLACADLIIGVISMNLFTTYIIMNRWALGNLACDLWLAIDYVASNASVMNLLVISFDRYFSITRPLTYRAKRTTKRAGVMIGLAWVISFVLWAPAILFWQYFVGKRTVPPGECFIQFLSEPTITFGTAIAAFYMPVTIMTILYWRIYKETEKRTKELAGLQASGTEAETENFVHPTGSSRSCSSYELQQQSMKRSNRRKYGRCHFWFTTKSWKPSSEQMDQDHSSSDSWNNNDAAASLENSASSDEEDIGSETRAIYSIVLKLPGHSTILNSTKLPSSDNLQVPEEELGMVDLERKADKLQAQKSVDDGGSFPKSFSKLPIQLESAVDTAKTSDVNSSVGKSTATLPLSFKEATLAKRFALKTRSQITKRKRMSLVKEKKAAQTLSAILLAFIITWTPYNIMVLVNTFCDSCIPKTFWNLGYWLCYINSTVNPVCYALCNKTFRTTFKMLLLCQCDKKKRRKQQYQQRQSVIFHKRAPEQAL
Structure (SMILES),EC50 [1] [nM],Ki [2] [nM],hepatic extraction ratio at 0.5 h [3],Kp at 1 h [9],Papp A→B [13] [×10⁻⁶ cm/s],Kp at 5 min [16],further results
O=C(N[C@@H]1C[C@H]2CCN(C2)C1)c1ccc2c(c1)OCCO2,430,29,0.74,–,–,–,–
O=C(N[C@H]1CN2CCC1CC2)c1cc2ccoc2cn1 [PHA-543613],–,9,–,1.5,34,1.5,Activity [4]: 33%; Ki [5]: 630 nM; Activity [6]: 16%; Activity [7]: 13%; half-life [8]: > 120 min; Cmax [10]: 3.8 µM; minimal effective dose (Rattus norvegicus [11]): 0.24 mg/kg; Vdss (Rattus norvegicus [12]): 1.8 L/kg; fraction unbound (Plasma): 0.83; Activity [14]: 23%; CL/F [15]: 33 mL/min/kg; half-life [17]: 36 min
O=C(N[C@@H]1C[C@H]2CCN(C2)C1)c1ccc2ncsc2c1,182,21,< 0.27,0.33,0.2,0.02,–
O=C(N[C@H]1CN2CCC1CC2)c1ccc(Cl)cc1 [PNU-282987],128,–,< 0.27,–,–,–,–
O=C(N[C@@H]1C[C@H]2CCN(C2)C1)c1ccc(Cl)cc1,190,–,0.37,–,–,–,–
